Read-outs that look alike come from different tables or passages of the source. Each block holds one molecule with its values, some of them ahead of it.
Legend:
BCRP = target: T1, BCRP (Homo sapiens, UniProt Q9UNQ0); assay type: cell-based
T1 sequence (Q9UNQ0 1-655): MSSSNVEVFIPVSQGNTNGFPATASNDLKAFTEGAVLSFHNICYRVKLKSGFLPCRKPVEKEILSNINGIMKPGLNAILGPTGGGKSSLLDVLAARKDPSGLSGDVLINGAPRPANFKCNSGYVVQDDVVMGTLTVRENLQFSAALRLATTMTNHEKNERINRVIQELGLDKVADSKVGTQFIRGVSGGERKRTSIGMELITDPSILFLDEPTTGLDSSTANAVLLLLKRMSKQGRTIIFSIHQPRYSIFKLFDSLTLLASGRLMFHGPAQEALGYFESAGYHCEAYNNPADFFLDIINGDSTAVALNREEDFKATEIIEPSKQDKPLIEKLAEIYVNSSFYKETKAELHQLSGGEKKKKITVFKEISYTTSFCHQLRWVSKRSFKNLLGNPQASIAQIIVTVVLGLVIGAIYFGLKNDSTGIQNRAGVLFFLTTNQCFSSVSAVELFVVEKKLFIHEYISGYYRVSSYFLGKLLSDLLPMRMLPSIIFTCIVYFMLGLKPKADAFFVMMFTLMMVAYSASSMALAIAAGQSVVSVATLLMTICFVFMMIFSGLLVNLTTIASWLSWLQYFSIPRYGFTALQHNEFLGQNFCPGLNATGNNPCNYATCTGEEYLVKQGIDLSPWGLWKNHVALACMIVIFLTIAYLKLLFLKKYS
Procedure, shortened: (§1)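 Transporter-overexpressing HEK293 cells were cultured in DMEM with 10% FBS, 1% penicillin/streptomycin and selection antibiotics at 37°C, 5% CO₂. Test compounds were screened at 10 μM and 30 μM, and uptake was quantified as normalised peak areas. For OATP1B1/1B3, uptake was compared with empty-vector cells, and for OATP1B1 also with cells treated with the inhibitor cyclosporine A.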

P-gp = P-gp (Homo sapiens, UniProt P08183); assay: Inhibitor screening of [3H]digoxin accumulation in HEK293 cells expressing P-gp; assay type: cell-based
P-gp, sequence (P08183 whole entry): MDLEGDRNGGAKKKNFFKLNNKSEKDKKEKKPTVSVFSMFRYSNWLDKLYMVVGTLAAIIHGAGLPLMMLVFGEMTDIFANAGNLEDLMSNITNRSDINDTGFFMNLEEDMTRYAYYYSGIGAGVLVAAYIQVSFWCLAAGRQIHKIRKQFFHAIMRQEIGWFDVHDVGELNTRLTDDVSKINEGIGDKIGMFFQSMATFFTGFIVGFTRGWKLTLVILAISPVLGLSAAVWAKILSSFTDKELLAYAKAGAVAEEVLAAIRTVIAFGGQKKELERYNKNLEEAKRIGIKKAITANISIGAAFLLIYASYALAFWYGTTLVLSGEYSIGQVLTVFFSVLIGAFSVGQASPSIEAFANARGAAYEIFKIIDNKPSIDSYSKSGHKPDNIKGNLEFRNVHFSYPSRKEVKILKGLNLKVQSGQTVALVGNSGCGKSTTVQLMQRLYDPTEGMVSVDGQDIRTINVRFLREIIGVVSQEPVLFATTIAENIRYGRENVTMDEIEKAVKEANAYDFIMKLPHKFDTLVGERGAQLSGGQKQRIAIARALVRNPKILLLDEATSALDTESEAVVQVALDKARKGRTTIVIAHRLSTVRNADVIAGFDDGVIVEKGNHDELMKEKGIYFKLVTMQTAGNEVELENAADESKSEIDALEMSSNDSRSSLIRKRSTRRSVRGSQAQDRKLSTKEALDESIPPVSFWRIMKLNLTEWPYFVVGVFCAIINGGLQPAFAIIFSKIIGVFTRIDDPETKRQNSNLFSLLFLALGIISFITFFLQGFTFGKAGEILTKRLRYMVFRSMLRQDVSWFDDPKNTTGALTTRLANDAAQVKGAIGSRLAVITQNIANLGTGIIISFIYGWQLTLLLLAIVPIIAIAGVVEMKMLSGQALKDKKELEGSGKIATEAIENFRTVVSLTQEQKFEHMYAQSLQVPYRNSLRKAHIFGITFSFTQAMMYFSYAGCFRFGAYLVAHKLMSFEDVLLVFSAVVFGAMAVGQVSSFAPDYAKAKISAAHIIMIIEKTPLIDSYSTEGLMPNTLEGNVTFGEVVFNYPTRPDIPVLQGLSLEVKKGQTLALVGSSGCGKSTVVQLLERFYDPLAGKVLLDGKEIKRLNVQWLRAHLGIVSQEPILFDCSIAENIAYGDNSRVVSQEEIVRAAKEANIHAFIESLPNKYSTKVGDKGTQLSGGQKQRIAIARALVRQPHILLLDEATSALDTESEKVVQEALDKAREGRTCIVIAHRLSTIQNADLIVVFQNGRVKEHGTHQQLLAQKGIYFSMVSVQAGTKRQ
Procedure, shortened: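 HEK293 lines overexpressing the named transporter were grown in DMEM with 10% FBS, 1% penicillin/streptomycin and line-specific selection antibiotics, at 37°C, humidified, 5% CO₂. Cell-based uptake assays measured inhibition of transporter activity.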

ABCG2 p.Q141K variant = assay type: in vivo, human
Procedure, shortened: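 Open-label fixed-sequence crossover in 11 healthy non-smoking adults aged 18–64. Single oral rosuvastatin 10 mg given after an overnight fast, with fasting continued 4 h. Heparinised venous plasma was stored at −70°C and analysed by LC–MS. ABCG2 c.421C>A was genotyped blind by PCR and Sanger sequencing. Nine CC and two CA subjects were compared at T = 0 h and by noncompartmental PK, using log-transformed geometric means and unpaired t-tests.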

OATP1B3 = target: T2, OATP1B3 (Homo sapiens, UniProt Q9NPD5); assay: Substrate screening in HEK293 cells expressing OATP1B3; assay type: cell-based
T2 sequence (Q9NPD5 1-702): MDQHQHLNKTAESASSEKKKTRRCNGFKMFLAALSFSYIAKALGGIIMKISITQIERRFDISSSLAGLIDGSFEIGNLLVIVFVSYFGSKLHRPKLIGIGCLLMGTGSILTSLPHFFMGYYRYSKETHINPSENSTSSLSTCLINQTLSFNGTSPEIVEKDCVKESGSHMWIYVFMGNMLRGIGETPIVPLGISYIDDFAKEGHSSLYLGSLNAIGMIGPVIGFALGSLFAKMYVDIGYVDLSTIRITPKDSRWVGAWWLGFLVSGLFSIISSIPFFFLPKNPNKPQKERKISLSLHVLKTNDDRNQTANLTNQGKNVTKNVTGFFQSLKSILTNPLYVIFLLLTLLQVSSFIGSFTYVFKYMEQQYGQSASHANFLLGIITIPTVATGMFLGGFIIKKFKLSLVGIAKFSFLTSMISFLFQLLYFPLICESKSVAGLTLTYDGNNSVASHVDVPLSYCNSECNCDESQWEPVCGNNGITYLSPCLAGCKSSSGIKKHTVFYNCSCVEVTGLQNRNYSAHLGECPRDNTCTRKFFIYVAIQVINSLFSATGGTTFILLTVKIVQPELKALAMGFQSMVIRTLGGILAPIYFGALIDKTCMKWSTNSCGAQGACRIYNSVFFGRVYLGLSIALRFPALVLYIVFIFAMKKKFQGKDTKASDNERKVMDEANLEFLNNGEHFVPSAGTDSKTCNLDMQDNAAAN
Procedure, shortened: as §1

[1] = assay type: in vivo, human; conditions: for AUC(0-t) / V/F/kg: geometric mean (90% CI)
OATP1B1 = target: T3, OATP1B1 (Homo sapiens, UniProt Q9Y6L6); assay type: cell-based; conditions: HEK293 OATP1B1 cells
T3 sequence (Q9Y6L6 1-691): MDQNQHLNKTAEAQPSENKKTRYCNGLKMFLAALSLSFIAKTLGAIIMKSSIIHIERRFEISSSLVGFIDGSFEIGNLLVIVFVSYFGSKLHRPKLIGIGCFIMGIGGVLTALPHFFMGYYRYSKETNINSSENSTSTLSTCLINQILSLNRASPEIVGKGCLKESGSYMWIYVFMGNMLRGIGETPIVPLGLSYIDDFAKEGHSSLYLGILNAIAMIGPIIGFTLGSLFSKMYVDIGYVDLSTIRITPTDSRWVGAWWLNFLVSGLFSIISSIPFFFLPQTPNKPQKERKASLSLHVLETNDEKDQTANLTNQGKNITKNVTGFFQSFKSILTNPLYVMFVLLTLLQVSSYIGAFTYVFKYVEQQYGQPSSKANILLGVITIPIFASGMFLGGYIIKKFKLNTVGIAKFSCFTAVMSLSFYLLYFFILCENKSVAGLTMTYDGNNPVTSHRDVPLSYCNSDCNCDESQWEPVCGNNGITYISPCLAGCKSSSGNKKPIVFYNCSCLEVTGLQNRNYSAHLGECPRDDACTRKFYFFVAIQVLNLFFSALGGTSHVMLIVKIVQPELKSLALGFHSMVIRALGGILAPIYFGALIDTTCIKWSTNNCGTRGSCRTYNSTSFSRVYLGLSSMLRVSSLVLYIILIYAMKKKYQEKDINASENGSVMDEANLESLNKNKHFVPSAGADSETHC
Procedure, shortened: as §1

[2] = both, human, plasma, oral, 10 mg
[3] = both, human, plasma, oral, 10 mg, AUC0−4, rosuvastatin alone arm
[4] = both, human, plasma, oral, AUC0−4, rosuvastatin + eltrombopag arm
[5] = human, in vivo, listed as rosuvastatin

- Uptake in BCRP-expressing HEK293 cells compared to same cell line with Ko143 (BCRP; 10 μM and 30 μM, 30 min): significantly reduced
- BCRP substrate classification (BCRP; HEK293 BCRP cells): BCRP substrates
- Effect on intracellular accumulation of P-gp substrate [3H]digoxin (P-gp): did not affect
- Baseline concentrations, heterozygous p.Q141K vs homozygous reference allele (ABCG2 p.Q141K variant; two p.Q141K (CA) vs nine REF (CC) individuals, T = 0 h): not statistically significant
- OATP1B3 substrate classification (OATP1B3): not substrates
- AUC0−24, geometric mean ratio (90% CI) of rosuvastatin + eltrombopag arm to rosuvastatin alone arm ([1]; both, human, plasma, oral): 1.03 (0.97–1.10); P = 0.39
- C0 at 0 h ([1]; both, human, plasma, oral): 0.8 ng/mL
- Cmax ([1]; both, human, plasma, oral): 0.98 ng/mL
- C0 at 0 h [1, 2]: 0.73 ng/mL
- Cmax [1, 2]: 1.03 ng/mL
- AUC(0-t) [1, 3]: 3.02 ng·h/mL
- AUC(0-t) ([1]; both, human, plasma, oral, 10 mg, AUC0−24, rosuvastatin alone arm): 18.6 ng·h/mL
- AUC(0-t) [1, 4]: 2.97 ng·h/mL
- AUC(0-t) ([1]; both, human, plasma, oral, AUC0−24, rosuvastatin + eltrombopag arm): 19.2 ng·h/mL
- Effect of eltrombopag administration on plasma concentrations (in words) ([1]; eltrombopag 75 mg daily for 5 days): did not lead to corresponding increases
- AUC0−4, geometric mean ratio (90% CI) of rosuvastatin + eltrombopag arm to rosuvastatin alone arm ([1]; human, in vivo): 0.98 (0.93–1.04); P = 0.72
- C0, geometric mean ratio (90% CI) of rosuvastatin + eltrombopag arm to rosuvastatin alone arm ([1]; human, in vivo): 1.10 (1.00–1.21); P = 0.07
- Cmax, geometric mean ratio (90% CI) of rosuvastatin + eltrombopag arm to rosuvastatin alone arm ([1]; human, in vivo): 0.95 (0.85–1.06); P = 0.49
- Food effects, fasted (AUC0−4) vs fed (AUC4−8) ([1]; human, in vivo): No food effects
- OATP1B1 substrate classification (OATP1B1): not substrates
Compound: O=C(O)c1c(O)c(Cl)cc(Cl)c1O [DCDBA, 3,5‐dichloro‐2,6‐dihydroxybenzoic acid]

Compound: CC(C)c1nc(N(C)S(C)(=O)=O)nc(-c2ccc(F)cc2)c1/C=C/[C@@H](O)C[C@@H](O)CC(=O)O [Rosuvastatin, reference compound]
- AUC0–4, fold higher in p.Q141K variant vs reference allele (ABCG2 p.Q141K variant; rosuvastatin 10 mg): 2.9 fold
- AUC0–INF, fold higher in p.Q141K variant vs reference allele (ABCG2 p.Q141K variant; rosuvastatin 10 mg): 2.6 fold
- Cmax, fold higher in p.Q141K variant vs reference allele (ABCG2 p.Q141K variant; rosuvastatin 10 mg): 2.4 fold
- AUC(0-inf) ([1]; both, human, plasma, oral): 116 ng·h/mL
- CL/F ([1]; both, human, plasma, oral): 19.7 mL/min/kg
- Cmax ([1]; both, human, plasma, oral): 10.9 ng/mL
- half-life ([1]; both, human, plasma, oral): 8.8 h
- AUC(0-inf) [1, 2]: 69.1 ng·h/mL
- CL/F [1, 2]: 32.7 mL/min/kg
- Cmax [1, 2]: 5.4 ng/mL
- half-life [1, 2]: 10.4 h
- AUC(0-t) [1, 3]: 11.8 ng·h/mL
- AUC(0-t) [1, 4]: 25 ng·h/mL
- AUC0−4, geometric mean ratio (90% CI) of rosuvastatin + eltrombopag arm to rosuvastatin alone arm ([1]; human, in vivo): 2.12 (1.71–2.62); P = 0.002
- AUC0−INF, geometric mean ratio (90% CI) of rosuvastatin + eltrombopag arm to rosuvastatin alone arm ([1]; human, in vivo): 1.80 (1.49–2.17); P = 0.002
- CL/F/kg, geometric mean ratio (90% CI) of rosuvastatin + eltrombopag arm to rosuvastatin alone arm ([1]; human, in vivo): 0.56 (0.46–0.67); P = 0.02
- Cmax, geometric mean ratio (90% CI) of rosuvastatin + eltrombopag arm to rosuvastatin alone arm ([1]; human, in vivo): 2.01 (1.59–2.53); P = 0.002
- T1/2, geometric mean ratio (90% CI) of rosuvastatin + eltrombopag arm to rosuvastatin alone arm ([1]; human, in vivo): 0.88 (0.78–0.99); P = 0.13
- V/F/kg, geometric mean ratio (90% CI) of rosuvastatin + eltrombopag arm to rosuvastatin alone arm ([1]; human, in vivo): 0.49 (0.38–0.63); P = 0.004
- AUC0−4, geometric mean ratio (90% CI) of rosuvastatin + eltrombopag arm to rosuvastatin alone arm [1, 5]: 2.1
- AUC0−INF, geometric mean ratio (90% CI) of rosuvastatin + eltrombopag arm to rosuvastatin alone arm [1, 5]: 1.8
- Cmax, geometric mean ratio (90% CI) of rosuvastatin + eltrombopag arm to rosuvastatin alone arm [1, 5]: twofold
- Tmax ([1]; rosuvastatin + eltrombopag arm): 4 (3.5–5) h
- V/F/kg ([1]; rosuvastatin + eltrombopag arm): 14.9 (11.5–17.8) L/kg
- V/F/kg ([1]; rosuvastatin + eltrombopag arm, listed as rosuvastatin): 14.9 L/kg
- Tmax ([1]; rosuvastatin alone arm): 5 (1.5–5) h
- V/F/kg ([1]; rosuvastatin alone arm): 29.3 (22.8–37.7) L/kg
- V/F/kg ([1]; rosuvastatin alone arm, listed as rosuvastatin): 29.3 L/kg
